ChEMBL document CHEMBL2311425, “Histone deacetylase (HDAC) inhibitors with a novel connecting unit linker region reveal a selectivity profile for HDAC4 and HDAC5 with improved activity against chemoresistant cancer cells” (J Med Chem, 2013)

Experiments:
KYSE-510 [1] = experiment: Potentiation of 3.16 uM cisplatin-induced toxicity in 0.5 uM cisplatin resistant human KYSE-510 cells at 1.5 uM pretreated for 48 hrs followed by 0.5 uM cisplatin treatment by MTT assay; assay type: functional
CAL-27 [2] = experiment: Potentiation of 5 uM cisplatin-induced toxicity in 1 uM cisplatin resistant human CAL27 cells at 1 uM pretreated for 48 hrs followed by 1 uM cisplatin treatment by MTT assay; assay type: functional
CAL-27 [3] = experiment: Potentiation of 2.5 uM cisplatin-induced toxicity in 1 uM cisplatin resistant human CAL27 cells at 0.25 uM pretreated for 48 hrs followed by 1 uM cisplatin treatment by MTT assay; assay type: functional
CAL-27 [4] = experiment: Potentiation of 10 uM cisplatin-induced toxicity in 1 uM cisplatin resistant human CAL27 cells at 0.5 uM pretreated for 48 hrs followed by 1 uM cisplatin treatment by MTT assay; assay type: functional
Histone deacetylase [5] = experiment: Inhibition of HDAC in cisplatin sensitive human CAL27 cells after 18 hrs by fluorescence assay; assay type: cell-based; conditions: cal-27
CAL-27 [6] = experiment: Potentiation of 10 uM cisplatin-induced toxicity in 1 uM cisplatin resistant human CAL27 cells at 1 uM pretreated for 48 hrs followed by 1 uM cisplatin treatment by MTT assay; assay type: functional
CAL-27 [7] = experiment: Potentiation of 45 uM cisplatin-induced toxicity in 1 uM cisplatin resistant human CAL27 cells at 1.5 uM pretreated for 48 hrs followed by 1 uM cisplatin treatment by MTT assay; assay type: functional
KYSE-510 [8] = experiment: Potentiation of 8 uM cisplatin-induced toxicity in 0.5 uM cisplatin resistant human KYSE-510 cells at 1 uM pretreated for 48 hrs followed by 0.5 uM cisplatin treatment by MTT assay; assay type: functional
CAL-27 [9] = experiment: Potentiation of 1 uM cisplatin-induced toxicity in 1 uM cisplatin resistant human CAL27 cells at 1 uM pretreated for 48 hrs followed by 1 uM cisplatin treatment by MTT assay; assay type: functional
MDA-MB-231 [10] = experiment: Potentiation of 40 uM cisplatin-induced toxicity in 1 uM cisplatin resistant human MDA-MB-231 cells at 0.25 uM pretreated for 48 hrs followed by 1 uM cisplatin treatment by MTT assay; assay type: functional
CAL-27 [11] = experiment: Potentiation of 5 uM cisplatin-induced toxicity in 1 uM cisplatin resistant human CAL27 cells at 1.5 uM pretreated for 48 hrs followed by 1 uM cisplatin treatment by MTT assay; assay type: functional
A2780 = experiment: Potentiation of 10 uM cisplatin-induced toxicity in 5 uM cisplatin resistant human A2780 cells at 1.5 uM pretreated for 48 hrs followed by 5 uM cisplatin treatment by MTT assay; assay type: functional
KYSE-510 [12] = experiment: Potentiation of 0.5 uM cisplatin-induced toxicity in 0.5 uM cisplatin resistant human KYSE-510 cells at 0.5 uM pretreated for 48 hrs followed by 0.5 uM cisplatin treatment by MTT assay; assay type: functional
KYSE-510 [13] = experiment: Potentiation of 1 uM cisplatin-induced toxicity in 0.5 uM cisplatin resistant human KYSE-510 cells at 1.5 uM pretreated for 48 hrs followed by 0.5 uM cisplatin treatment by MTT assay; assay type: functional
MDA-MB-231 [14] = experiment: Potentiation of 5 uM cisplatin-induced toxicity in 1 uM cisplatin resistant human MDA-MB-231 cells at 1 uM pretreated for 48 hrs followed by 1 uM cisplatin treatment by MTT assay; assay type: functional
CAL-27 [15] = experiment: Potentiation of 45 uM cisplatin-induced toxicity in 1 uM cisplatin resistant human CAL27 cells at 0.5 uM pretreated for 48 hrs followed by 1 uM cisplatin treatment by MTT assay; assay type: functional
KYSE-510 [16] = experiment: Potentiation of 1 uM cisplatin-induced toxicity in 0.5 uM cisplatin resistant human KYSE-510 cells at 0.5 uM pretreated for 48 hrs followed by 0.5 uM cisplatin treatment by MTT assay; assay type: functional
KYSE-510 [17] = experiment: Potentiation of 0.5 uM cisplatin-induced toxicity in 0.5 uM cisplatin resistant human KYSE-510 cells at 1 uM pretreated for 48 hrs followed by 0.5 uM cisplatin treatment by MTT assay; assay type: functional
KYSE-510 [18] = experiment: Potentiation of 3.16 uM cisplatin-induced toxicity in 0.5 uM cisplatin resistant human KYSE-510 cells at 0.25 uM pretreated for 48 hrs followed by 0.5 uM cisplatin treatment by MTT assay; assay type: functional
KYSE-510 [19] = experiment: Potentiation of 3.16 uM cisplatin-induced toxicity in 0.5 uM cisplatin resistant human KYSE-510 cells at 0.5 uM pretreated for 48 hrs followed by 0.5 uM cisplatin treatment by MTT assay; assay type: functional
Histone deacetylase [20] = experiment: Inhibition of HDAC in cisplatin sensitive human KYSE-510 cells after 18 hrs by fluorescence assay; assay type: cell-based
MDA-MB-231 [21] = experiment: Cytotoxicity against cisplatin sensitive human MDA-MB-231 cells after 72 hrs by MTT assay; assay type: functional, cell-based
How it was run: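 MDA-MB-231 (parental), 10 000 cells/well, in DMEM with 15% FCS at 37 °C, 5% CO2. Compounds added 24 h after seeding for 72 h. MTT (5 mg/mL in PBS) was added, formazan dissolved in DMSO, absorbance read at 544 and 690 nm. IC50 from four-parameter logistic fit of ≥3 experiments in triplicate.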

KYSE-510 [22] = experiment: Potentiation of cisplatin-induced toxicity in cisplatin resistant human KYSE-510 cells at 1 uM pretreated for 48 hrs followed by cisplatin treatment by MTT assay; assay type: functional
How it was run: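 Resistant sublines pretreated 48 h with 1 μM HDAC inhibitor, then cisplatin over a concentration range for 72 h; MTT viability read at 544/690 nm. Cisplatin IC50 from four-parameter logistic fit of pooled data (≥3 experiments, triplicate); shift factor = IC50 of cisplatin alone divided by IC50 of the combination.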

MDA-MB-231 [23] = experiment: Potentiation of 10 uM cisplatin-induced toxicity in 1 uM cisplatin resistant human MDA-MB-231 cells at 1.5 uM pretreated for 48 hrs followed by 1 uM cisplatin treatment by MTT assay; assay type: functional
MDA-MB-231 [24] = experiment: Potentiation of 40 uM cisplatin-induced toxicity in 1 uM cisplatin resistant human MDA-MB-231 cells at 0.5 uM pretreated for 48 hrs followed by 1 uM cisplatin treatment by MTT assay; assay type: functional
CAL-27 [25] = experiment: Potentiation of 5 uM cisplatin-induced toxicity in 1 uM cisplatin resistant human CAL27 cells at 0.5 uM pretreated for 48 hrs followed by 1 uM cisplatin treatment by MTT assay; assay type: functional
KYSE-510 [26] = experiment: Potentiation of 8 uM cisplatin-induced toxicity in 0.5 uM cisplatin resistant human KYSE-510 cells at 1.5 uM pretreated for 48 hrs followed by 0.5 uM cisplatin treatment by MTT assay; assay type: functional

With `Cc1cc(C)cc(C(=O)NOCCCCCC(=O)NO)c1` the Activity (KYSE-510 [1]) was “Dose-dependent effect”, the “fractional inhibitory concentration index (FICI)” value (KYSE-510 [1]) was 0.12 and the Activity (CAL-27 [2]) was “Dose-dependent effect”. The “fractional inhibitory concentration index (FICI)” value (CAL-27 [2]) was 0.26, the Activity (CAL-27 [3]) was “Dose-dependent effect” and the Activity (CAL-27 [4]) was “Dose-dependent effect”. The “fractional inhibitory concentration index (FICI)” value (CAL-27 [4]) was 0.41, the IC50 (Histone deacetylase [5]) was 360 nM and the Activity (CAL-27 [6]) was “Dose-dependent effect”. The “fractional inhibitory concentration index (FICI)” value (CAL-27 [6]) was 0.24, the Activity (CAL-27 [7]) was “Dose-dependent effect” and the “fractional inhibitory concentration index (FICI)” value (CAL-27 [7]) was 0.23. For the same compound, the Activity (KYSE-510 [8]) was “Dose-dependent effect”, the “fractional inhibitory concentration index (FICI)” value (KYSE-510 [8]) was 0.18 and the Activity (CAL-27 [9]) was “Dose-dependent effect”. The Activity (MDA-MB-231 [10]) was “Dose-dependent effect”, the Activity (CAL-27 [11]) was “Dose-dependent effect” and the “fractional inhibitory concentration index (FICI)” value (CAL-27 [11]) was 0.22. The Activity (A2780) was “Dose-dependent effect”, the “fractional inhibitory concentration index (FICI)” value (A2780) was 0.68 and the Activity (KYSE-510 [12]) was “Dose-dependent effect”. For the same compound, the “fractional inhibitory concentration index (FICI)” value (KYSE-510 [12]) was 0.13, the Activity (KYSE-510 [13]) was “Dose-dependent effect” and the “fractional inhibitory concentration index (FICI)” value (KYSE-510 [13]) was 0.05. The Activity (MDA-MB-231 [14]) was “Dose-dependent effect”, the Activity (CAL-27 [15]) was “Dose-dependent effect” and the “fractional inhibitory concentration index (FICI)” value (CAL-27 [15]) was 0.31. For the same compound, the Activity (KYSE-510 [16]) was “Dose-dependent effect”, the “fractional inhibitory concentration index (FICI)” value (KYSE-510 [16]) was 0.08 and the Activity (KYSE-510 [17]) was “Dose-dependent effect”. The “fractional inhibitory concentration index (FICI)” value (KYSE-510 [17]) was 0.08, the Activity (KYSE-510 [18]) was “Dose-dependent effect” and the “fractional inhibitory concentration index (FICI)” value (KYSE-510 [18]) was 0.18. The Activity (KYSE-510 [19]) was “Dose-dependent effect”, the “fractional inhibitory concentration index (FICI)” value (KYSE-510 [19]) was 0.09 and the IC50 (Histone deacetylase [20]) was 1000 nM. The Activity (MDA-MB-231 [21]) was “Dose-dependent effect”, the IC50 (MDA-MB-231 [21]; MDA-MB-231, 72 h) was 1370 nM and the Activity (KYSE-510 [22]) was “Dose-dependent effect”. The fold change (FC) (KYSE-510 [22]) was 18.8, the Activity (MDA-MB-231 [23]) was “Dose-dependent effect” and the “fractional inhibitory concentration index (FICI)” value (MDA-MB-231 [23]) was 0.79. For the same compound, the Activity (MDA-MB-231 [24]) was “Dose-dependent effect”, the “fractional inhibitory concentration index (FICI)” value (MDA-MB-231 [24]) was 0.88 and the Activity (CAL-27 [25]) was “Dose-dependent effect”. The “fractional inhibitory concentration index (FICI)” value (CAL-27 [25]) was 0.45, the Activity (KYSE-510 [26]) was “Dose-dependent effect” and the “fractional inhibitory concentration index (FICI)” value (KYSE-510 [26]) was 0.16.
